This note sets out measurements from ChEMBL document CHEMBL1125311, “Inhibition of human leukocyte elastase. 4. Selection of a substituted cephalosporin (L-658,758) as a topical aerosol” (J Med Chem, 1992).

Series [1] relates to Cricetinae gen. sp. As to the kind of experiment: Compound was evaluated in vivo for inhibition of HLE-induced hemorrhage in hamster lung at 200 microg 4 hr after administration prior to HLE. The series is classed as functional, Cricetulus griseus. An outline of the steps:
(§1)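 Hamster duration protocol: 200 μg/animal given intratracheally 60, 120, 180 or 240 min before IT HLE instillation; hemorrhage scored after 3 h as hemoglobin (414 nm) in saline lung lavage, relative to vehicle-treated animals; three animals per point. T50 taken as time at which 50% inhibition is still obtained.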

Series [2] concerns Cricetinae gen. sp. As to the kind of experiment: Inhibitory activity against Human Leukocyte Elastase by Lung Hemorrhage assay (Effective dose at 15 microg). The series is classed as functional, Cricetulus griseus.
The species named for the next series is Rattus norvegicus. The series can be described thus: Inhibition of lung hemorrhage caused by elastase in an acute reverse passive Arthus reaction in rat at 250 ug/animal (ED50=55 ug). Type of series: functional.
Series [3] is filed under the species Homo sapiens. As to the kind of experiment: Inhibitory activity against Complement cascade at 10 min (120 mM conc). The series is classed as functional.
The target of series [4] is Plasminogen (Homo sapiens) (UniProt P00747). The series can be described thus: Inhibitory activity against Plasmin at 10 min (48 mM conc) using 0.2 mM Tosyl-Gly-Pro-Arg-p-nitroanilide as substrate. An outline of the steps: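 Human plasmin run under the same conditions as the HLE assay, with 0.2 mM Tosyl-Gly-Pro-Arg-p-nitroanilide as substrate. Inhibitor at 48 mM (so in the source). Percent inhibition read at 10 min.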

Series [5] concerns Cricetinae gen. sp. As to the kind of experiment: Compound was evaluated in vivo for inhibition of HLE-induced hemorrhage in hamster lung at 200 microg 2 hr after administration prior to HLE. The series is classed as functional, Cricetulus griseus. An outline of the steps: as §1
Series [6] has as its target T1, Thermolysin (Bacillus thermoproteolyticus) (UniProt P00800).
T1 sequence (whole entry): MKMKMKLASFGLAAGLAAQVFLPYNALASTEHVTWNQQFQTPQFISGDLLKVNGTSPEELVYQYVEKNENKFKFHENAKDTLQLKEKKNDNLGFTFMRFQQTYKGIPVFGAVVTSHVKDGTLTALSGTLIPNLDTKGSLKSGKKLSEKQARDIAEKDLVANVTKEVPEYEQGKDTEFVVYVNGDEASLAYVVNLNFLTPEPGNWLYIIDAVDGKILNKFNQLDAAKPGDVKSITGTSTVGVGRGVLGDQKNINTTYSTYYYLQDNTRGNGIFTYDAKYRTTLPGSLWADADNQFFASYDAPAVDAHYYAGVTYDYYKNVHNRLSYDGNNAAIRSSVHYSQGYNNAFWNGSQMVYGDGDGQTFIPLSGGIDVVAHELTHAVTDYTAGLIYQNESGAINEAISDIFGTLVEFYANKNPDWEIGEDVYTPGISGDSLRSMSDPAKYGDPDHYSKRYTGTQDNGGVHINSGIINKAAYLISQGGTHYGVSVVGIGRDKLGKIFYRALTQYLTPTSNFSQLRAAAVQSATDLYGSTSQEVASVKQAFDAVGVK
As to the kind of experiment: Inhibitory activity against Thermolysin at 10 min (48 mM conc). An outline of the steps:
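Thermolysin cleaved 0.2 mM Suc-Ala-Ala-Phe-AMC in pH 7.5 TES with excess leucine aminopeptidase. Released 7-amino-4-methylcoumarin was read by fluorescence (ex 383, em 455). Percent inhibition was taken at 10 min.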

In series [7] the test system is Cricetinae gen. sp. The series can be described thus: Compound was evaluated in vivo for inhibition of HLE-induced hemorrhage in hamster lung at 200 microg 1 hr after administration prior to HLE. The series is classed as functional, Cricetulus griseus. An outline of the steps:
as §1

Series [8] concerns the target T2, Cathepsin G (Homo sapiens) (UniProt P08311).
T2 sequence (whole entry): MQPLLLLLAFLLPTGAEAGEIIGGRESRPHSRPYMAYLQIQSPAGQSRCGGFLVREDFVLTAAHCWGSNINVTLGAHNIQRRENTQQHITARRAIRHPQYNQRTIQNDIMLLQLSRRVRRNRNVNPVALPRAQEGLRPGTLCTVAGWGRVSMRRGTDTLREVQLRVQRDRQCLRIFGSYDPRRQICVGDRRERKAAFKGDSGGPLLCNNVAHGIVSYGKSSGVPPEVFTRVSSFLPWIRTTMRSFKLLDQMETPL
As to the kind of experiment: Inhibitory activity against Cathepsin G at 10 min (48 mM conc)using t-Boc-Tyr-ONp as substrate.

Series [9] can be described thus: Inhibition of elastin solubilization. The series is classed as functional.
Series [10] in a line: Partion ratio of the compound. The series is classed as ADME.
Series [11] addresses T3, Neutrophil elastase (Homo sapiens) (UniProt P08246).
T3 sequence (whole entry): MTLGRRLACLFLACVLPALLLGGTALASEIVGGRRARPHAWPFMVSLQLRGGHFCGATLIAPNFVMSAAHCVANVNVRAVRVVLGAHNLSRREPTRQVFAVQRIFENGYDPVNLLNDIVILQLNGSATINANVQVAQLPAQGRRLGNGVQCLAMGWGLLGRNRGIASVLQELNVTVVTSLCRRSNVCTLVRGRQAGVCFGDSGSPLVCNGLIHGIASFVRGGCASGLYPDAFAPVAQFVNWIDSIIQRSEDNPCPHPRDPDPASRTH

Series [12] has as its system Cricetinae gen. sp. The series can be described thus: Inhibition of lung hemorrhage at 200 ug/animal. Type of series: functional, Cricetulus griseus. An outline of the steps: as §1
The target of series [13] is Prothrombin (Homo sapiens) (UniProt P00734). The series can be described thus: Inhibitory activity against Thrombin at 10 min (48 mM conc). An outline of the steps: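 Human thrombin was assayed colorimetrically with 0.2 mM Tosyl-Gly-Pro-Arg-p-nitroanilide as substrate. Percent inhibition was read at 10 min.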
The nature of series [14]: Half-life value of the compound. The series is classed as ADME. An outline of the steps: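 Chemical stability: compound dissolved at 1 mg/mL in 0.5 M MOPS, pH 8.0, held at 25 °C in capped vial; aliquots quenched in 2% aqueous TFA and analysed by reverse-phase HPLC over one to two half-lives. Peak areas fit to first-order decay F(t)=A/2^(t/t1/2) to give t1/2.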
In series [15] the test system is Cricetinae gen. sp. As to the kind of experiment: Compound was evaluated in vivo for inhibition of HLE-induced hemorrhage in hamster lung at 30 microg 30 min after administration prior to HLE. The series is classed as functional, Cricetulus griseus. An outline of the steps:
(§2)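 Hamster, intratracheal dosing of compound (per animal) 30 min before IT instillation of 50 μg HLE (50 units in Experimental); hemorrhage read 3 h later: lungs lavaged with saline, hemoglobin in lavage measured at 414 nm. Percent inhibition from drug-treated vs vehicle-treated hemorrhage; three animals per dose and time. Titration at 100, 30, 10, 3 μg/animal gives ED50.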

Series [16] relates to Cricetinae gen. sp. The series can be described thus: Compound was evaluated in vivo for inhibition of HLE-induced hemorrhage in hamster lung at 100 microg 30 min after administration prior to HLE. Type of series: functional, Cricetulus griseus. An outline of the steps:
as §2

The species named for series [17] is Homo sapiens. As to the kind of experiment: Inhibitory activity against Clotting cascade at 10 min (240 nM conc). Type of series: functional. An outline of the steps: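 Whole clotting cascade tested with compound at 240 nM; percent inhibition at 10 min.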
For a further series, the target named is T4, Papain (Carica papaya) (UniProt P00784).
T4 sequence (whole entry): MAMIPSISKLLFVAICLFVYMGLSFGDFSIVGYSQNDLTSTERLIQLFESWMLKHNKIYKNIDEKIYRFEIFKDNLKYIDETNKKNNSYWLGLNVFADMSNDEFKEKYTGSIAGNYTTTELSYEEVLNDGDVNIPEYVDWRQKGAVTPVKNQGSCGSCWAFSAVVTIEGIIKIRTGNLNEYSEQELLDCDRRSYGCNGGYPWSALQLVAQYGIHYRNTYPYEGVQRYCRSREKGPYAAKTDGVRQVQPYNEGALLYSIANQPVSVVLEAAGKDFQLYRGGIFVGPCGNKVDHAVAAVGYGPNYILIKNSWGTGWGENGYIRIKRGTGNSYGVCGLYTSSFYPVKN
The series can be described thus: Inhibitory activity against Papain at 10 min (48 mM conc). An outline of the steps: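 Papain activity was read at 410 nm as p-nitroanilide release from benzoyl-Arg-p-nitroanilide, in pH 7.5 TES with 0.001 M EDTA, 0.005 M Cys and 10% DMSO. Percent inhibition was taken at 10 min.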

Series [18] concerns Cricetinae gen. sp. As to the kind of experiment: Inhibitory activity against Human Leukocyte Elastase by Lung Hemorrhage assay. Type of series: functional, Cricetulus griseus.
For series [19], the system named is Cricetinae gen. sp. As to the kind of experiment: Compound was evaluated in vivo for inhibition of HLE-induced hemorrhage in hamster lung at 200 microg 3h after administration prior to HLE. Type of series: functional, Cricetulus griseus. A digest of the protocol:
as §1

Series [20] concerns Cricetinae gen. sp. As to the kind of experiment: Compound was evaluated in vivo for inhibition of HLE-induced hemorrhage in hamster lung at 10 microg 30 min after administration prior to HLE. Type of series: functional, Cricetulus griseus. A digest of the protocol:
as §2

The next series has as its target T5, Neutrophil elastase (Homo sapiens, UniProt P08246).
T5 sequence (P08246 whole entry): T3 sequence (whole entry)
The series can be described thus: Inhibitory activity against HLE at 10 min (48 mM conc).

For another series, the target named is Pepsin A (Homo sapiens) (UniProt P0DJD9). As to the kind of experiment: Inhibitory activity against Pepsin at 48 mM for 10 min. An outline of the steps: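 Pepsin activity was tracked at 310 nm as hydrolysis of 1 mM Phe-Gly-His-p-NO2-Phe-Phe-Ala-OMe in 0.04 M formate buffer at pH 4.0. Percent inhibition was read at 10 min.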
Sequence of Pepsin A (Homo sapiens) (P0DJD9 63-388 limits assumed): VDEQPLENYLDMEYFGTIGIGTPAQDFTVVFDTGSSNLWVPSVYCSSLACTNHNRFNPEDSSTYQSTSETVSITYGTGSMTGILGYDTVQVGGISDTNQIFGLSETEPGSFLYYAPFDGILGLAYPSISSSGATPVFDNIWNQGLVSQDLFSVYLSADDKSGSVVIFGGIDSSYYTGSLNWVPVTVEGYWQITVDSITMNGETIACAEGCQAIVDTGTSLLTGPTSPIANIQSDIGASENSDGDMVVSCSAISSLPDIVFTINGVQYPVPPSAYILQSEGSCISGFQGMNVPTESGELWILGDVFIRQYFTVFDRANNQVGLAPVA

Sequence of Plasminogen (Homo sapiens) (P00747 97-580 limits assumed): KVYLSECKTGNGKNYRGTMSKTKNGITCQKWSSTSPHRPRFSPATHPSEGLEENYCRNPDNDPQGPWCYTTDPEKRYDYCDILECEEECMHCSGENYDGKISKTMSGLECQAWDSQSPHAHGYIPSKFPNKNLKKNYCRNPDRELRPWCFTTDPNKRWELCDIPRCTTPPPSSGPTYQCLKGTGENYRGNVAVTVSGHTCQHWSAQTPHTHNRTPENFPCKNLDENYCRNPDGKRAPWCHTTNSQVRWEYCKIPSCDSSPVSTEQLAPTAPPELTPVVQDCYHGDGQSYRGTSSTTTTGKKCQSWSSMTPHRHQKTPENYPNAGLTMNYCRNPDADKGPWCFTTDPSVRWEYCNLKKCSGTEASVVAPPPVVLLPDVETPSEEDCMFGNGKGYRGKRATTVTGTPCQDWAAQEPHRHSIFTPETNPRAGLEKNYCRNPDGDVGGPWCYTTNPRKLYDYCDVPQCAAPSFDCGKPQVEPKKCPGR
Sequence of Plasminogen (Homo sapiens) (P00747 581-810 limits assumed): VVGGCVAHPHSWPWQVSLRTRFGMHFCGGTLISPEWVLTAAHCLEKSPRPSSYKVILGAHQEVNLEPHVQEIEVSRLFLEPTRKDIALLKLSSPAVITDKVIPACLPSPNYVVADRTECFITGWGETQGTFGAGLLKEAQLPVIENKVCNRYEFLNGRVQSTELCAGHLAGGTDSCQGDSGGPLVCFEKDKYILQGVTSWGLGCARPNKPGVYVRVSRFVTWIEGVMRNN

For the molecule `CO[C@H]1C(=O)N2C(C(=O)N3CCC[C@H]3C(=O)O)=C(COC(C)=O)CS(=O)(=O)[C@H]12`, the Inhibition with Cricetinae gen. sp. [1] came out at 32%; in the series filed under Rattus norvegicus, 87%; in the series filed under Homo sapiens [3] it was 6%; with Cricetinae gen. sp. [5] it was 97%; in the series on Cricetinae gen. sp. [7] it was 99%; with Cricetinae gen. sp. [15], 86%. Further, the Inhibition with Cricetinae gen. sp. [16] is recorded as 93%; in the series filed under Homo sapiens [17], -8%; in the series on Cricetinae gen. sp. [18], 70%; with Cricetinae gen. sp. [19], 78%; with Cricetinae gen. sp. [20], 77%. In the series with Cricetinae gen. sp. [2], this molecule gave an ED50 of 30 µg. For the same molecule, the inhibition in [4] turned out to be 14%; in [6], 0%; in series [8] it was 18%; in series [13], 0%; against Papain (Carica papaya) it was 0%; at Pepsin A (Homo sapiens), 0%. For the same molecule, in series [9], the IC50 turned out to be 500 nM. Further, the Partition ratio in series [10] is reported as 2. Moreover, the k obs / 1 in series [11] was 3800 M⁻¹ s⁻¹. The T50 in the series with Cricetinae gen. sp. [12] turned out to be 185 min. The molecule also had a half-life in series [14] of 21 h. At Neutrophil elastase, this molecule registered a Ki of 1700 nM.
